Source: PubChem (Broad Institute)
GASC1 inh = inhibitors of human demethylase GASC-1 KDM4C | inhibition, % at 12.5 µM | GST-KDM4C 2-372, H3K9me3 peptide, LANCE TR-FRET | 0.15% of 96,000 active;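 active = mean replicate inhibition above about 25%, with at least 55% of replicates also reaching it, limit read from the data, passing the limit was not always enough; inconclusive = only one of those two conditions met; inactive = neither condition met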
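Test system – GST-tagged GASC-1 (JMJD2C) catalytic fragment, aa 2-372 · Medium – HEPES buffer, pH 7.5, plus ascorbate · Reagent – H3K9me3 peptide with Fe(II)/2OG · Compound – one test concentration per compound · Timing – 30 min reaction, 60 min detection, RT · Technique – TR-FRET with Eu antibody and ULight streptavidin, EDTA stop · Read-out basis – inhibition from TR-FRET ratio decrease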
T cruzi growth-1 = blocks T. cruzi growth in NIH3T3 culture; T. cruzi beta-gal in NIH3T3, GalScreen luminescence, 90 h; inhibition, % at 8.34 µM; 5.9% of 77,000 active;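 active = mean inhibition above about 93%, with at least 55% of replicates each passing it, limit read from the data, passing the limit was not always enough; inconclusive = only one of those two conditions holds; inactive = neither condition holds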
IDH1 mut inh = blocks human IDH1 R132H reductase activity; 0.18% of 70,000 active; inhibition, % at 10 µM; O75874; diaphorase/resazurin fluorescence, 60 min; AID 624101; in the data active = inhibition above about 34%; inconclusive = no clear call, values can overlap the other calls; inactive = below about 11%
Target sequence (O75874 whole entry R132H): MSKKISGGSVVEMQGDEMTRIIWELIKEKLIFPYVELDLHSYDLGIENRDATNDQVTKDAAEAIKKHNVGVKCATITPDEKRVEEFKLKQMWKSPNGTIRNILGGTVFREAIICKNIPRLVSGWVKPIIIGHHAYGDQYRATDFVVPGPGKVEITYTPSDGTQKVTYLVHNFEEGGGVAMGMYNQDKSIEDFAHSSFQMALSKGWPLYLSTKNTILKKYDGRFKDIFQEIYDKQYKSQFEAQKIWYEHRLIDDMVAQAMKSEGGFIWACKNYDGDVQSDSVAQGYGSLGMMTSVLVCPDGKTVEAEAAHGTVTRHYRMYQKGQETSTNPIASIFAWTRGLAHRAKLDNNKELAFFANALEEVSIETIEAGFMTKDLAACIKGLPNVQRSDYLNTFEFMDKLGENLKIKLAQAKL
T cruzi growth-2 = inhibitors of T. cruzi proliferation; inhibition, % at 8.35 µM; shares compounds with T cruzi growth-1; AID 651739; 72% of 5,600 active; T. cruzi beta-gal in NIH3T3, GalScreen luminescence, 90 h;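 active = mean replicate inhibition above about 95% and at least 55% of replicates individually reaching it, limit read from the data; inconclusive = only one of the two criteria is met; inactive = neither criterion is met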
T cruzi growth-3 = Trypanosoma cruzi proliferation inhibition | shares compounds with T cruzi growth-1 | T. cruzi beta-gal in NIH3T3, GalScreen luminescence, 90 h | inhibition, % at 2.09 µM | 21% of 5,600 active;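 active = mean inhibition above about 95%, with at least 55% of replicates also reaching it, limit read from the data; inconclusive = meets just one of the two conditions; inactive = meets neither condition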
3T3 cytotox = kills mouse NIH/3T3 fibroblasts; shares compounds with T cruzi growth-1; NIH/3T3 viability, CellTiter-Glo ATP luminescence, 90 h; cytotoxicity (signal decrease), % at 8.35 µM; 14% of 5,600 active;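 active = mean signal decrease across replicates above about 35% based on untreated-well scatter, with enough replicates individually passing, limit read from the data; inconclusive = no rule stated though some were filed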
3T3 cytotox 2 = cytotoxicity in mouse NIH/3T3 fibroblasts; shares compounds with T cruzi growth-1; AID 651744; NIH/3T3 viability, CellTiter-Glo ATP luminescence, 90 h; inhibition, % at 24.9 µM; 56% of 5,600 active;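 active = mean loss of cell viability signal at or above a set limit, and enough replicates individually reaching it; inconclusive = meets only the mean limit or only the replicate share; inactive = meets neither condition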
Of the large screens only hits and unclear results are named; the others gave an inactive call (follow-up assays come after a bar, where shown). The entries come from a sample that favours hits as a whole.

C[C@H](CO)N1C[C@H](C)[C@@H](CN(C)Cc2cncnc2)Oc2ncc(C#Cc3ccccn3)cc2C1=O	T cruzi growth-1 inconclusive | T cruzi growth-2 103 | T cruzi growth-3 inactive | 3T3 cytotox inactive | 3T3 cytotox 2 inactive
C[C@@H]1CN([C@@H](C)CO)S(=O)(=O)c2ccc(C3=CCCC3)cc2O[C@H]1CN(C)C(=O)Nc1ccc2c(c1)OCO2	T cruzi growth-1 112 | T cruzi growth-2 106 | T cruzi growth-3 inactive | 3T3 cytotox inactive | 3T3 cytotox 2 61
COc1ccc(NC(=O)Nc2ccc3c(c2)C(=O)N([C@H](C)CO)C[C@@H](C)[C@@H](CN(C)S(=O)(=O)c2ccc(Cl)cc2)OCCCC[C@@H](C)O3)cc1	none (no result: T cruzi growth-1)
COc1ccc(S(=O)(=O)Nc2ccc3c(c2)C(=O)N([C@@H](C)CO)C[C@H](C)[C@@H](CN(C)C(=O)Nc2ccc(C(F)(F)F)cc2)OCCCC[C@@H](C)O3)cc1	none
COc1ccc(S(=O)(=O)N2C[C@@H](O)COC[C@H]3O[C@@H](CC(=O)NCc4ccc(Cl)c(Cl)c4)CC[C@@H]32)cc1	T cruzi growth-1 118.0 (no result: IDH1 mut inh) | T cruzi growth-2 107.0 | T cruzi growth-3 inactive | 3T3 cytotox inactive | 3T3 cytotox 2 inactive
COc1ccc(NC(=O)Nc2ccc3c(c2)CC(=O)N([C@@H](C)CO)C[C@@H](C)[C@@H](CN(C)C(=O)Nc2ccccc2)O3)cc1	none (no result: T cruzi growth-1)
COc1ccc(-c2ccc([C@@H]3[C@@H](C#N)N(C(=O)C4CCCC4)[C@H]3CO)cc2)cc1	none (no result: IDH1 mut inh)
COC1OC(=O)C(CCC2(C)C(C)CCC3(C)C2CC(O)C(O)C32CO2)C1O (centres undefined)	none (no result: GASC1 inh, T cruzi growth-1)
COc1ccccc1S(=O)(=O)N(C)C[C@@H]1Oc2ncc(-c3ccc(C)cc3)cc2C(=O)N([C@H](C)CO)C[C@@H]1C	none (no result: GASC1 inh, IDH1 mut inh)
O=C(CN1C(=O)c2cccc3cccc1c23)Nc1ccc(S(=O)(=O)N2CCCCC2)cc1	none (no result: GASC1 inh, T cruzi growth-1)
COC(=O)C1=CO[C@@H](O[C@@H]2O[C@H](CO)[C@@H](O)[C@H](O)[C@H]2O)[C@@H]2[C@@H](CO)C=C[C@H]12	none (no result: GASC1 inh, T cruzi growth-1)
C[C@@H]1CCCCO[C@@H](CN(C)Cc2ccc(C(=O)O)cc2)[C@H](C)CN([C@@H](C)CO)C(=O)c2cc(N(C)C)ccc2O1	none
Cc1nnc(Nc2ccc(OCC(=O)N3CCN(c4ccccc4)CC3)cc2)c2ccccc12	none (no result: GASC1 inh, T cruzi growth-1)
COc1ccc(CN(C)C[C@H]2Oc3ccc(NC(=O)C4CC4)cc3CC(=O)N([C@@H](C)CO)C[C@@H]2C)cc1	none
C[C@H](CO)N1C[C@H](C)[C@@H](CN(C)Cc2cccc(C(=O)O)c2)Oc2cc(C3=CCCC3)ccc2S1(=O)=O	none
O=C(CSc1nnc(-c2cccc(F)c2)n1-c1ccccc1)NC1CCCC1	none (no result: GASC1 inh, T cruzi growth-1)
Cc1ccc(OCCCCSc2nc(C)cc(=O)[nH]2)c(C)c1	none (no result: GASC1 inh, T cruzi growth-1)
CC(=O)O[C@@H]1[C@@H](O)[C@H](C)O[C@@H](Oc2c(-c3ccc(O)cc3)oc3cc(O[C@@H]4O[C@@H](C)[C@H](O)[C@@H](O)[C@H]4O)cc(O)c3c2=O)[C@@H]1O	none (no result: GASC1 inh, T cruzi growth-1)
COc1ccc(C#Cc2cnc3c(c2)C(=O)N([C@@H](C)CO)C[C@H](C)[C@H](CN(C)C)O3)cc1	GASC1 inh 28.2
CC(C)NC[C@H]1[C@@H](c2ccc(C3=CCCCC3)cc2)[C@@H](CO)N1C(=O)NC(C)C	T cruzi growth-1 inconclusive (no result: IDH1 mut inh) | T cruzi growth-2 102 | T cruzi growth-3 inactive | 3T3 cytotox 39 | 3T3 cytotox 2 104
COc1ccc(CN2C[C@@H](C)[C@H](OC)CN(C)C(=O)c3ccc(NC(=O)c4nc5ccccc5s4)cc3OC[C@@H]2C)cc1	T cruzi growth-1 102 | T cruzi growth-2 115 | T cruzi growth-3 inactive | 3T3 cytotox inactive | 3T3 cytotox 2 inactive
C[C@H](CO)N1C[C@H](C)[C@@H](CN(C)C(=O)Nc2ccccc2)OCCCC[C@H](C)Oc2ccc(NC(=O)Nc3ccccc3)cc2C1=O	T cruzi growth-1 102 | T cruzi growth-2 107 | T cruzi growth-3 inactive | 3T3 cytotox inactive | 3T3 cytotox 2 inactive
